ChEMBL document CHEMBL6177989, “Development of Diaryl Hydrazones for Alleviation of Mitochondrial Oxidative Stress in Preeclampsia” (2025)
The source made the active and inactive calls. No cut-off for these calls is given here.

Columns and labels:
[1] = Antioxidant activity assessed as trolox equivalent of DPPH radical scavenging activity […] measured every 15 mins for 60 mins by absorbance based assay; assay type: functional
Procedure, shortened: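 DPPH radical scavenging by absorbance at 25 °C, compounds at 200 μM antioxidant concentration. Percent scavenging from control vs sample absorbance; 60 min value divided by 60 min Trolox value to give Trolox equivalents. Mean ± SD, four independent repeats.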

[2] = Antioxidant activity assessed as trolox equivalent of ABTS radical scavenging activity at […] measured up to 12 mins by absorbance based analysis; assay type: functional
Procedure, shortened: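 ABTS radical generated 12–24 h before assay; compounds tested at 500 μM final antioxidant concentration; absorbance read on plate reader at 25 °C. Percent scavenging standardized to Trolox scavenging to give Trolox equivalents; mean ± SD of three independent repeats.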

[3] = Antioxidant activity assessed as trolox equivalent of ORAC radical scavenging activity […] measured every 2 mins for 60 mins by UV-Vis / fluorescence plate reader based analysis; assay type: functional
Procedure, shortened: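 ORAC: fluorescein with AAPH, fluorescence read 30 times; net AUC relative to AAPH control and no-AAPH maximum. Compounds at 80 μM; Trolox calibration (3.125–100 μM) of percent scavenging vs ln concentration gives Trolox equivalent concentration. 25 °C; mean ± SD, three independent repeats.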

HTR-8/SVneo = test: Antioxidant activity in H2O2 induced human HTR-8/SVneo cells assessed as reduction in sFLT-1 protein expression at 0.1 to 50 uM preincubated for 30 mins followed by H2O2 addition and measured after 20 hrs by ELISA method; assay type: functional, cell-based; settings: dose 0.1-50 µM, time 20.5 hrs
Procedure, shortened: (§1)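 HTR-8/SVneo cells in RPMI with 5% FBS, 37 °C, 5% CO2, pretreated 30 min with 0.1–50 μM compound, then 100 μM H2O2 for 20 h with compound present throughout. Supernatant sFLT-1 measured by human VEGFR1 ELISA; MitoTEMPO as reference antioxidant; 5 repeat experiments.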

[4] = Antioxidant activity in H2O2 induced human HTR-8/SVneo cells assessed as reduction in sFLT-1 protein expression at 0.1 to 50 uM preincubated for 30 mins followed by H2O2 addition and measured after 20 hrs by ELISA method relative to MitoTEMPO; assay type: functional; set-up: scale not given: the % may be the effect or the level left; settings: dose 0.1-50 µM, time 20.5 hrs; procedure, shortened: as §1
[5] = Antioxidant activity in H2O2 induced human HTR-8/SVneo cells assessed as reduction in mitochondrial derived ROS production at 50 uM preincubated for 30 mins followed by H2O2 addition and measured after 20 hrs by MitoSOX red staining based immunofluorescence analysis relative to control; assay type: functional; set-up: scale not given: the % may be the effect or the level left; settings: time 20.5 hrs
Procedure, shortened: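 HTR8 cells pretreated 30 min with 50 μM compound, then 100 μM H2O2 for 20 h. Mitochondrial superoxide imaged with MitoSOX Red by fluorescence microscopy at 20×; OD per cell surface area over 3 high-power fields per sample, n = 4 per group; median [IQR], Mann–Whitney U test.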

| Structure (SMILES) | Activity [1] | Activity [2] | Activity [3] | Activity (HTR-8/SVneo) | Activity [4] | Activity [5] |
| --- | --- | --- | --- | --- | --- | --- |
| COc1ccc(/C(C)=N/Nc2ccccc2)c(O)c1 | Active | Active | Active |  |  |  |
| C/C(=N\Nc1ccccc1)c1ccc(C)cc1 | Active | Active | Active |  |  |  |
| O=[N+]([O-])c1ccc(/C=N/Nc2cccc(C(F)(F)F)c2)cc1 | Active | Active | Active | Active |  |  |
| COc1ccc(N/N=C/c2ccc(/C=N/Nc3ccc(OC)cc3)cc2)cc1 | Active | Active | Active |  |  |  |
| C(=N\Nc1ccccc1)/c1ccc2ccccc2c1 | Active | Active | Active |  |  |  |
| C(=N\Nc1ccccc1)/c1c[nH]c2ccccc12 | Active | Active | Active |  |  |  |
| CN(C)c1ccc(/C=N/Nc2cccc(C(F)(F)F)c2)cc1 | Active | Active | Active | Active | 10% | 50% |
| C/C(=N\Nc1ccccc1)c1ccc(Cl)cc1 | Active | Active | Active |  |  |  |
| COc1ccc(N/N=C/c2ccc3ccccc3c2)cc1 | Active | Active | Active |  |  |  |
| CN(C)c1ccc(/C=N/Nc2ccccc2C(F)(F)F)cc1 | Active | Active | Active | Active |  |  |
| Fc1c(F)c(F)c(/C=N/Nc2ccc(C(F)(F)F)cc2)c(F)c1F | Active | Active | Active | Active |  |  |
| O=[N+]([O-])c1cccc(N/N=C/c2ccc3ccccc3c2)c1 | Active | Active | Weak_effect |  |  |  |
| COc1ccc(/C=N/Nc2ccc(C(F)(F)F)cc2)c(O)c1 | Active | Active | Active | Active |  |  |
| COc1ccc(N/N=C/c2ccc([N+](=O)[O-])cc2)cc1 |  |  | Active |  |  |  |
| COc1ccc(N/N=C(\C)c2cc3ccc(OC)cc3oc2=O)cc1 | Active | Active | Active |  |  |  |
| COc1ccc(/C=N/Nc2cccc(C(F)(F)F)c2)cc1OC | Active | Active | Active | Active | 10% |  |
| Cc1ccc(C)c(N/N=C/c2ccc3ccccc3c2)c1 | Active | Active | Active |  |  |  |
| FC(F)(F)c1ccccc1N/N=C/c1c2ccccc2cc2ccccc12 | Active | Active | Weak_effect |  |  |  |
| CN(C)c1ccc(/C=N/Nc2ccc(C(F)(F)F)cc2)cc1 | Active | Active | Active | Active |  |  |
| C/C(=N\Nc1cc(C)ccc1C)c1cccc([N+](=O)[O-])c1 | Weak_effect | Weak_effect | Active |  |  |  |
| Clc1ccc(N/N=C/c2ccc3ccccc3c2)cc1 | Active | Active |  |  |  |  |
| FC(F)(F)c1cccc(N/N=C/c2ccc(/C=N/Nc3cccc(C(F)(F)F)c3)cc2)c1 | Active | Active | Active | Active |  |  |
| C/C(=N\Nc1cc(C)ccc1C)c1ccc([N+](=O)[O-])cc1 | Weak_effect | Weak_effect | Active |  |  |  |
| COc1ccc(N/N=C(\C)c2ccc([N+](=O)[O-])cc2)cc1 | Weak_effect | Weak_effect | Active |  |  |  |
